{
  "source": "ChEMBL document CHEMBL2331228",
  "about": "“Synthesis and insight into the structure-activity relationships of chalcones as antimalarial agents” (J Med Chem, 2013)",
  "key": {"Plasmodium yoelii [1]": {"tested_on": "Plasmodium yoelii", "test": "Antimalarial activity against chloroquine-resistant Plasmodium yoelii N-67 infected in Swiss mouse assessed as mean survival time at 20 mg/kg/day, po administered for 3 days (reference value: 9.20 +/- 0.44 days)", "assay_type": "functional"}, "Plasmodium yoelii [2]": {"tested_on": "Plasmodium yoelii", "test": "Antimalarial activity against chloroquine-resistant Plasmodium yoelii N-67 infected in Swiss mouse assessed as reduction in parasitemia at 20 mg/kg/day, po administered for 3 days measured on day 4 relative to control", "assay_type": "functional", "parameters": "scale not given: the % may be the effect or the level left"}, "Plasmodium falciparum [3]": {"tested_on": "Plasmodium falciparum", "test": "Antimalarial activity against schizont stage of chloroquine-sensitive Plasmodium falciparum 3D7 assessed as reduction in parasitemia at 2 to 10 ug/ml after more than 40 hrs by Giemsa staining-based light microscopy", "assay_type": "functional", "parameters": "scale not given: the % may be the effect or the level left", "method_in_brief": "(§1)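 Ring stages (5% D-sorbitol synchronized) of 3D7 were grown in RPMI with 10% FBS, gentamycin and Fungizone at 37 °C under CO2. They were exposed in duplicate to compound (DMSO stock, 5 mg/mL) at 2, 10 and 50 μg/mL, with 3% cell suspension and 1% parasitized cells, for >40 h. Giemsa-stained thin smears were counted for schizonts. MIC is the lowest concentration giving 100% inhibition of schizont maturation.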"}, "Plasmodium falciparum [4]": {"tested_on": "Plasmodium falciparum", "test": "Antimalarial activity against schizont stage of chloroquine-sensitive Plasmodium falciparum 3D7 after more than 40 hrs by Giemsa staining-based light microscopic analysis", "assay_type": "functional", "conditions": "3D7, 40 h", "method_in_brief": "as §1"}, "Plasmodium falciparum [5]": {"tested_on": "Plasmodium falciparum", "test": "Antimalarial activity against schizont stage of chloroquine-sensitive Plasmodium falciparum 3D7 assessed as reduction in parasitemia at 10 ug/ml after more than 40 hrs by Giemsa staining-based light microscopy", "assay_type": "functional", "parameters": "scale not given: the % may be the effect or the level left", "method_in_brief": "as §1"}, "Plasmodium falciparum [6]": {"tested_on": "Plasmodium falciparum", "test": "Activation of Plasmodium falciparum recombinant Falcipain-3 using Z-LR-AMC as substrate at high concentration after 30 mins by microplate reader analysis"}, "[7]": {"test": "Inhibition of Plasmodium falciparum recombinant Falcipain-2 using Z-LR-AMC as substrate after 30 mins by microplate reader analysis"}, "Plasmodium falciparum [8]": {"tested_on": "Plasmodium falciparum", "test": "Inhibition of Plasmodium falciparum recombinant Falcipain-3 using Z-LR-AMC as substrate at low concentration after 30 mins by microplate reader analysis"}, "Plasmodium yoelii [9]": {"tested_on": "Plasmodium yoelii", "test": "Antimalarial activity against chloroquine-resistant Plasmodium yoelii N-67 infected in Swiss mouse assessed as mean survival time of host at 50 mg/kg/day, ip administered for 3 days (reference value: 9.20 +/- 0.44 days)", "assay_type": "functional", "conditions": "route intraperitoneal"}, "Plasmodium yoelii [10]": {"tested_on": "Plasmodium yoelii", "test": "Antimalarial activity against chloroquine-resistant Plasmodium yoelii N-67 infected in Swiss mouse assessed as reduction in parasitemia at 50 mg/kg/day, ip administered for 3 days measured on day 4 relative to control", "assay_type": "functional", "parameters": "scale not given: the % may be the effect or the level left", "conditions": "route intraperitoneal"}, "[11]": {"test": "Selectivity index, ratio of CC50 for african green monkey Vero C1008 cells to IC50 for Plasmodium falciparum 3D7", "assay_type": "functional", "method_in_brief": "(§2)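 SI = CC50 (Vero, 72 h MTT) / IC50. IC50 comes from a 72 h SYBR Green I fluorescence assay: seven 2-fold dilutions in duplicate, 2% cell suspension at 0.8% parasitemia, and Logit regression of the dose-response.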"}, "[12]": {"test": "Selectivity index, ratio of CC50 for african green monkey Vero C1008 cells to IC50 for Plasmodium falciparum K1", "assay_type": "functional", "method_in_brief": "as §2"}, "[13]": {"test": "Cytotoxicity against african green monkey Vero C1008 cells after 72 hrs by MTT assay", "assay_type": "cell-based", "conditions": "chlorocebus sabaeus", "method_in_brief": "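Vero (C1008) cells were incubated with dilutions of compound for 72 h and read by MTT. CC50 was obtained by nonlinear regression.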"}, "Plasmodium falciparum [14]": {"tested_on": "Plasmodium falciparum", "test": "Resistance ratio of IC5O for Plasmodium falciparum K1 to IC50 for Plasmodium falciparum 3D7", "assay_type": "functional", "method_in_brief": "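Ratio of K1 IC50 to 3D7 IC50. Both come from the 72 h SYBR Green I fluorescence assay: seven 2-fold dilutions in duplicate, 0.8% parasitemia, IC50 by logit regression.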"}, "Plasmodium falciparum [15]": {"tested_on": "Plasmodium falciparum", "test": "Antimalarial activity against chloroquine-resistant Plasmodium falciparum K1 after 72 hrs by SYBR Green I-based fluorescence assay", "assay_type": "functional, organism-based", "conditions": "K1, 72 h", "method_in_brief": "(§3)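 Parasites cultured in RPMI with 10% FBS, gentamycin and Fungizone (pH 7.2) at 37 °C in CO2. Compounds from DMSO stock (5 mg/mL). Seven 2-fold serial dilutions, duplicate wells. Cells added at 2% hematocrit, 0.8% parasitemia; uninfected-cell wells kept as background. After 72 h, lysis buffer with SYBR Green I, 1 h at 37 °C, fluorescence read. IC50 by logit regression of dose-response.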"}, "Plasmodium falciparum [16]": {"tested_on": "Plasmodium falciparum", "test": "Antimalarial activity against schizont stage of chloroquine-sensitive Plasmodium falciparum 3D7 after 72 hrs by SYBR Green I-based fluorescence assay", "assay_type": "functional, organism-based", "conditions": "3D7, 72 h", "method_in_brief": "as §3"}, "Plasmodium falciparum [17]": {"tested_on": "Plasmodium falciparum", "test": "Antimalarial activity against Plasmodium falciparum", "assay_type": "functional"}},
  "note": "Active and inactive are the calls of the source. The rule behind the calls is not given here.",
  "data": [
    {"smiles": "CCN(CC)CCCC(C)Nc1ccnc2cc(Cl)ccc12", "note": "(stereo not given) [CHLOROQUINE]", "values": [
      {"measurement": "MST", "setting": "Plasmodium yoelii [1]", "value": ">28", "unit": "days"},
      {"measurement": "Activity", "setting": "Plasmodium yoelii [2]", "value": 99, "unit": "%"}
    ]},
    {"smiles": "CC1(C)CCc2cc(C(=O)/C=C/c3ccccn3)c(O)cc2O1", "values": [
      {"measurement": "Activity", "setting": "Plasmodium falciparum [3]", "value": "<100", "unit": "%"},
      {"measurement": "MIC", "setting": "Plasmodium falciparum [4]", "value": "> 32.4", "unit": "µM"}
    ]},
    {"smiles": "CC1(C)CCc2cc(C(=O)/C=C/c3ccc(F)c(F)c3)c(O)cc2O1", "values": [
      {"measurement": "Activity", "setting": "Plasmodium falciparum [5]", "value": "<100", "unit": "%"},
      {"measurement": "MIC", "setting": "Plasmodium falciparum [4]", "value": "> 29.1", "unit": "µM"}
    ]},
    {"smiles": "CC(C)=CCCC1(C)C=Cc2c(ccc(C(=O)/C=C/c3ccc(O)c(C=O)c3)c2O)O1", "note": "(stereo not given)", "values": [
      {"measurement": "Activity", "setting": "Plasmodium falciparum [6]", "value": "Active"},
      {"measurement": "IC50", "setting": "[7]", "value": 5.5, "unit": "µM"},
      {"measurement": "inhibition", "setting": "Plasmodium falciparum [8]", "value": "Active"},
      {"measurement": "MST", "setting": "Plasmodium yoelii [9]", "value": 12.33, "unit": "days"},
      {"measurement": "Activity", "setting": "Plasmodium yoelii [10]", "value": 89, "unit": "%"},
      {"measurement": "Ratio CC50/IC50", "setting": "[11]", "value": 79},
      {"measurement": "Ratio CC50/IC50", "setting": "[12]", "value": 9},
      {"measurement": "CC50 at 72 h", "setting": "[13]", "value": 9.9, "unit": "µM"},
      {"measurement": "Ratio IC50", "setting": "Plasmodium falciparum [14]", "value": 8.7},
      {"measurement": "IC50", "setting": "Plasmodium falciparum [15]", "value": 1.09, "unit": "µM"},
      {"measurement": "IC50", "setting": "Plasmodium falciparum [16]", "value": 0.125, "unit": "µM"},
      {"measurement": "MIC", "setting": "Plasmodium falciparum [4]", "value": 0.59, "unit": "µM"}
    ]},
    {"smiles": "CN(C)c1ccc(/C=C/C(=O)c2ccc3c(c2O)CCC(C)(C)O3)cc1", "values": [
      {"measurement": "Activity", "setting": "Plasmodium falciparum [5]", "value": "<100", "unit": "%"},
      {"measurement": "MIC", "setting": "Plasmodium falciparum [4]", "value": "> 28.5", "unit": "µM"}
    ]},
    {"smiles": "CC(C)CCC[C@H](C)CCC[C@H](C)CCCC1(C)CCc2cc(C(=O)/C=C/c3cccnc3)c(O)cc2O1", "note": "(stereo not given in full)", "values": [
      {"measurement": "Activity", "setting": "Plasmodium falciparum [3]", "value": "<100", "unit": "%"},
      {"measurement": "MIC", "setting": "Plasmodium falciparum [4]", "value": "> 19.3", "unit": "µM"}
    ]},
    {"smiles": "CC(C)=CCc1cc(C(=O)/C=C/c2ccc(O)cc2)c(O)c(CC=C(C)C)c1O", "note": "[MEDICAGENIN]", "values": [
      {"measurement": "MIC", "setting": "Plasmodium falciparum [17]", "value": 5.1, "unit": "µM"},
      {"measurement": "MIC", "setting": "Plasmodium falciparum [4]", "value": 5.1, "unit": "µM"}
    ]},
    {"smiles": "CC(C)=CCC1=C/C(=C(O)\\C=C\\c2ccc(O)cc2)C(=O)C(CC=C(C)C)(CC=C(C)C)C1=O", "note": "[MUNCHIWARIN]", "values": [
      {"measurement": "MIC", "setting": "Plasmodium falciparum [17]", "value": 4.34, "unit": "µM"}
    ]}
  ]
}
